Reference: ChEMBL document CHEMBL2177000, “Pharmacokinetic optimization of class-selective histone deacetylase inhibitors and identification of associated candidate predictive biomarkers of hepatocellular carcinoma tumor response” (J Med Chem, 2012)
Activity calls are given as the source filed them. The rule behind the calls is not given here.

How the values were obtained:
Mus musculus [1] = test: Toxicity in human Bel7404 cells xenografted BALB/C mouse assessed as body weight loss at 50 mg/kg, po qd for 4 weeks; conditions: in vivo, 672 h
BGC-823 = format: functional, Homo sapiens
[2] = Antitumor activity against treatment responding human hepatocellular carcinoma patient tumor xenografted in BALB/C mouse assessed as tumor growth inhibition at 100 mg/kg, po administered every other day for 4 weeks; format: functional; conditions: 672 h, read-out: TGI
Outline: (§1)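 Tumor fragments (3×3×3 mm3) from HCC patients implanted subcutaneously in right flank of female BALB/c nu/nu mice (6−7 weeks). At about 200 (150−250) mm3, randomized (n = 10 per arm); Q2D PO 100 mpk in 15% Kleptose pH 4.5 tartaric buffer, about four weeks; caliper tumor volume three times weekly.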

BEL-7404 = test: Antitumor activity against human BEL-7404 cells xenografted in BALB/C mouse assessed as tumor growth inhibition at 50 mg/kg, po qd for 4 weeks; conditions: BEL-7404, po, 672 h, read-out: TGI
SMMC-7721 = format: functional, Homo sapiens
MGC-803 = format: functional, Homo sapiens
Mus musculus [3] = test: Half life in BALB/C mouse at 10 mg/kg, po or 2 mg/kg, iv by LC-MS/MS method; format: ADME, organism-based; conditions: in vivo
Outline: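 Female-unspecified BALB/C nude mice (15−20 g, N = 16 per arm); iv bolus 2 mg/kg in 5% DMSO/40% PEG400/55% saline and/or oral gavage 10 mg/kg as 0.445% microcrystalline cellulose microsuspension. Blood sampled at nine (iv) or eight (po) time points into sodium heparin tubes; plasma by LC-MS/MS; noncompartmental analysis.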

Mus musculus [4] = test: Up-regulation of CDKN2A gene expression in human hepatocellular carcinoma patient tumor xenografted in BALB/C mouse at 100 mg/kg, po administered every other day for 4 weeks by […]; format: functional, organism-based; set-up: dose 100 mg/kg
Outline: (§2)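 Patient HCC tumor fragments (3 × 3 × 3 mm3) implanted subcutaneously in female BALB/c nu/nu mice; at ~200 (150−250) mm3 dosed orally Q2D 100 mpk in 15% Kleptose pH 4.5 tartaric buffer for about four weeks. Tumor RNA (TRIzol, DNase I) run on 22-gene qRT-PCR array, normalized to GAPDH/β-glucuronidase by ΔCt, fold change versus day 0.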

Mus musculus [5] = test: Up-regulation of CEBPA gene expression in human hepatocellular carcinoma patient tumor xenografted in BALB/C mouse at 100 mg/kg, po administered every other day for 4 weeks by […]; format: functional, organism-based; set-up: dose 100 mg/kg
Outline: as §2

Mus musculus [6] = test: Inhibition of Class 1 histone deacetylase in human Bel7404 cells xenografted BALB/C mouse assessed as induction of histone H3 acetylation at 100 mg/kg, po administered every other day for 4 weeks by Western blot method; conditions: Bel-7404
Mus musculus [7] = test: Inhibition of Class 1 histone deacetylase in treatment responding human hepatocellular carcinoma patient tumor xenografted in BALB/C mouse assessed as induction of histone H3 acetylation at 100 mg/kg, po administered every other day for 4 weeks by immunohistochemistry; format: functional, organism-based; set-up: dose 100 mg/kg
Outline: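 Patient-derived HCC xenografts in female nude mice given 100 mpk Q2D PO (15% Kleptose, pH 4.5 tartaric buffer); single dose on last day, tumors harvested 0 to 24 h post-dose. Paraffin sections, citrate pH 6.0 antigen retrieval, anti-Ac-H3 (Lys9) 1:200 overnight 4 °C, HRP/DAB; scored 0−3 independently by two pathologists.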

Homo sapiens = test: Antitumor activity against treatment non-responding human hepatocellular carcinoma patient tumor xenografted in BALB/C mouse assessed as tumor growth inhibition at 100 mg/kg, po administered every other day for 4 weeks; format: functional, organism-based; set-up: dose 100 mg/kg
Outline: as §1

Mus musculus [8] = test: Up-regulation of CTGF gene expression in human hepatocellular carcinoma patient tumor xenografted in BALB/C mouse at 100 mg/kg, po administered every other day for 4 weeks by […]; format: functional, organism-based; set-up: dose 100 mg/kg
Outline: as §2

Mus musculus [9] = test: Reactivation of SPINT2 gene expression in treatment responding human hepatocellular carcinoma patient tumor xenografted in BALB/C mouse at 100 mg/kg, po administered every other day for 4 weeks; format: functional, organism-based; set-up: dose 100 mg/kg
Outline: as §2

Mus musculus [10] = test: Up-regulation of CCND2 gene expression in human hepatocellular carcinoma patient tumor xenografted in BALB/C mouse at 100 mg/kg, po administered every other day for 4 weeks by […]; format: functional, organism-based; set-up: dose 100 mg/kg
Outline: as §2

[11] = Clearance in human liver microsomes at 1 uM incubated for 10 mins by LC-MS/MS method; format: ADME, Microsome
Outline: (§3)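 Liver microsomes (human or mouse, 0.5 mg/mL) in 100 mM potassium phosphate pH 7.4 with 1 μM compound, prewarmed 10 min at 37 °C, started with NADPH (10 mM); stopped at 0, 3, 6, 9, 15, 30 min with ice-cold methanol containing tolbutamide internal standard; LC-MS/MS. Hepatic clearance (mL/min/kg) calculated from intrinsic clearance.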

[12] = Clearance in mouse liver microsomes at 1 uM incubated for 10 mins by LC-MS/MS method; format: ADME, Microsome
Outline: as §3

CN1C[C@H](C(=O)Nc2ccc(Cl)cc2)[C@@H](c2ccc(/C=C/C(=O)Nc3ccccc3N)cc2)C1 [listing 1 of 2 here]
Activity (Mus musculus [1]): < 10% | GI90 (BGC-823): 2200 nM | inhibition in vivo at 100 mg/kg [2]: 50% | inhibition in vivo at 50 mg/kg (BEL-7404): > 60% | GI90 (SMMC-7721): 1900 nM | GI90 (MGC-803): 2000 nM | t1/2 (Mus musculus [3]): 3.4 h

CN1C[C@H](C(=O)Nc2ccc(Cl)cc2)[C@@H](c2ccc(/C=C/C(=O)Nc3ccccc3N)cc2)C1 [listing 2 of 2 here]
Activity (Mus musculus [4]): inactive | Activity (Mus musculus [5]): Active | inhibition (Mus musculus [6]): Active | inhibition (Mus musculus [7]): Active | TGI (Homo sapiens): inactive | Activity (Mus musculus [8]): Active | Activity (Mus musculus [9]): Active | Activity (Mus musculus [10]): Active

CN1C[C@H](C(=O)Nc2ccc(Cl)cc2)[C@@H](c2ccc(/C=C/C(=O)Nc3ccccc3N)cc2F)C1 (racemic)
CLhep predicted at 1 µM [11]: 14 mL/min/kg | CLhep predicted at 1 µM [12]: 36 mL/min/kg
